From paper PMC5204042 (Journal of Breast Cancer, 2016)
≈ marks a conversion by molar mass, not a printed value. Entries after “also recorded” stand apart in the source; their conditions may differ.

How the values were obtained:
Assay type in all cases: cell-based
cytochrome c = assay: Mitochondrial cyt c release, immunofluorescence; conditions: MDAMB-231, compound at IC50, 24 hours
Procedure, shortened: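 Mitochondria were labelled with MitoTracker Red (200 nM, 45 min), and cytochrome c was immunostained with an anti-cyt c antibody followed by FITC anti-mouse secondary (4 h, 37 °C). Coverslips were mounted and examined by fluorescence microscopy for cyt c relocation.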

[1] = system: MCF-7 breast cancer cells; assay: MTT viability assay, MCF-7; conditions: Homo sapiens, MCF7, 48 h, read-out: Anticancer activity (IC50 ± SD) MCF-7
PKCα = PKCα (Homo sapiens, UniProt P17252); assay: Immunoblotting to detect PKCα translocation from cytosol to plasma membrane; conditions: MDAMB-231, compound at IC50, 30 minutes, cytosolic PKCα normalized to 100%
MDAMB-231 cells = assay: DNA fragmentation
caspase-3 = assay: Caspase-3 activity assay; conditions: MDAMB-231, compound at IC50, 24 hours, vs untreated
caspase-9 = assay: Caspase-9 activity assay; conditions: MDAMB-231, compound at IC50, 24 hours, vs untreated

For `COc1cc(/C=C/C(=O)CC(=O)/C=C/c2ccc(O)c(OC)c2)ccc1O` [Curcumin], the “release of cyt c from mitochondria to cytosol” value (cytochrome c) was “release of cyt c”, the IC50 [1] was 5 ± 0.8 µg/mL (≈ 13.6 µM) and the “translocation of PKC from cytosol to the plasma membrane” value (PKCα) was 17%±1.9%. For the same molecule, the “genomic DNA fragmentation” value (MDAMB-231 cells; MDAMB-231, compound at IC50, 12 hours, agarose gel) was “produced distinct DNA fragments; also recorded: showed DNA fragments of different sizes”, the “genomic DNA fragmentation in presence of NAC” value (MDAMB-231 cells; MDAMB-231 preincubated with NAC (5 mM)) was “intact gDNA with no visible appearance of DNA fragments” and the “increase in caspase-3 activity” value (caspase-3) was 65%. The “increase in caspase-9 activity” value (caspase-9) was 35%.
